We go through 48 sequences from the EternaBench riboswitch data.

This data set concerns MS2 coat protein. The data set is described as follows: apparent Kd, MS2 coat protein; higher = weaker binding; RNA-MaP array; FMN 200 µM where present. The method in brief: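 Stalled E. coli RNA polymerase transcribed the designs on Illumina sequencing-chip clusters. SNAP-549-labelled MS2 coat protein was titrated from 0.7 or 1.5 nM, doubling to 3 µM, without and then with constant ligand, in 100 mM Tris-HCl pH 7.5, 80 mM KCl, 4 mM MgCl2, BSA, DTT, yeast tRNA and Tween-20. Per-cluster binding curves were fitted to green signal normalised to red-channel RNA signal and control-cluster median Fmax. The apparent Kd is the median of the filtered fits.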

Setting [1] is: designed as: OFF switch for flavin mononucleotide, no ligand.
[2] abbreviates: ligand present: flavin mononucleotide, designed as: OFF switch for flavin mononucleotide.
Setting [3] is: designed as: ON switch for flavin mononucleotide, no ligand.
[4] abbreviates: ligand present: flavin mononucleotide, designed as: ON switch for flavin mononucleotide.

For “CUCAGCUCGUCAGGAUAUACGUCACUGCUUCGGCAGUGUGGUAAGAUCACAUGAGGAUCACCCAUGUAGAAGGGACGAGCUGAU”, the “apparent Kd” value reads like this: under setting [1], 11.7 nM; under setting [2], 248 nM.
The matching figures for “AAUGUCUGAGGAUAUCGUUUUUUGUACAUGAGGAUCACCCAUGUUUUAUUUUGUAUAUUACGAGAAGGCAGUGGAA”: 24.1 nM and 18.5 nM.
Regarding “AGCUGUGGCCGAGGAUAUCUAACCUUCAUAACCGAAAUAUAAUCGGACAUGAGGAUCACCCAUGUAGAGAAGGCGGUCUCAGCA”, the “apparent Kd” value worked out at 18.2 nM under setting [1] and 191 nM under setting [2].
For “AAUGGGCAGCAGAAGGCAUGUCAUAAGACAUGAGGAUCACCCAUGUAGUUAAGGCGAAAGCCGCAUGAGGAUAUGCUGCCCUAA”, the “apparent Kd” value reads like this: under setting [3], 66 nM; under setting [4], 6.71 nM.
In the case of “UGAGCUACAGGAUAUACGUGACGACCGUGAGGUCGAAGGUUACAUGAGGAUCACCCAUGUAGAAGGGUAGUUCU”, the “apparent Kd” value reads like this: under setting [1], 148 nM; under setting [2], 148 nM.
With “AUAAAACAUGAGGAUCACCCAUGUAAGGAUAUGCGAAAAUAAAAUAAAAUAAAAUAAAGCAGAAGGUACAAAAA”, the “apparent Kd” value stood at 51 nM under setting [1] and 59.6 nM under setting [2].
Consider “AGUAGAUCAGGAUAUACAUGAAAGAUCAAAAUGUCACUACUACAUGAGGAUCACCCAUGUAGAAGGGAUCUACA”, for which the “apparent Kd” value under setting [1] stood at 52.9 nM and the “apparent Kd” value under setting [2] came to 36.7 nM.
For the sequence “CUCAUGUAAGGAUAUCAGUAGUAAAAAAAUAAAAUUACUACUGAGAAGGUACAUGAGGAUCACCCAUGUCCUUC”, the “apparent Kd” value turned out to be 96.1 nM under setting [1] and 56.2 nM under setting [2].
For “GCAUUGAUAACAGGAUAUAUGUUUCCUACAUGAGGAUCACCCAUGUAGGUGAUCAGCCGCGAAAAGUAGAAGGGUUAUCAAUGC”, the “apparent Kd” value came to 18 nM under setting [3] and 16.7 nM under setting [4].
As for “CGAUGGUAGACAGGAUAUCGACCGGGAUACUAUGAAGACUAUAAACACAUGAGGAUCACCCAUGUCGAGAAGGGUCUCACAGCG”, the “apparent Kd” value runs as follows: under setting [1], 37.1 nM; under setting [2], 60.9 nM.
As to “AUCAAUCGUGUAGGAUAUGCGUGGCGAAGCUAUGCAGAAGGACAUGAGGAUCACCCAUGUCUUUCUGUCUGUGUACAGACAGGA”, the “apparent Kd” value by setting is: under setting [1], 20.4 nM; under setting [2], 71.5 nM.
Taken in the same sequence, the figures for “UCCUGGCGAGGAUAUACAAUGUUUUUCACGUUUUGUUUCGAACAUGAGGAUCACCCAUGUAGAAGGUGCUACUG” were 53.2 nM and 44.7 nM.
Taken in the same sequence, the figures for “GUAGAGUAGUGAGGAUAUACGAGCACGAUAGUGCGGCGAUCCAAUAAUACAUGAGGAUCACCCAUGUAGAAGGCACUUCUCUAC” were 7.43 nM and 81.2 nM.
Turning to “AACAGUACAGGAUAUACAUGAGGAUCACCCAUGUGAGAUUUAAGUGGCGUACCACAAAGUAGAAGGGUACUGGA”, the “apparent Kd” value under setting [1] was 38 nM and the “apparent Kd” value under setting [2] amounted to 187 nM.
On to “AUACUCAUGUAAGGAUAUGCAGCCGUUUCGGCUGCAGAAGGUACUAUAAUACAUGAGGAUCACCCAUGUCUCUCGCCUUGCGAG”, for which the “apparent Kd” value under setting [3] is 710 nM and the “apparent Kd” value under setting [4] came to 89.7 nM.
Consider “GUGGUGCAUAUACGUGGAUGUACAUGAGGAUCACCCAUGUAAGAGGAUAUGCGGAUACUAGCUCAGCAGAAGGCUUACAAAUGC”, for which the “apparent Kd” value under setting [1] is 9.75 nM and the “apparent Kd” value under setting [2] is 27.5 nM.
For the sequence “GCGGAGAUACAGAAGGGAUAAGCCCUGGGCUAGUCAGGAUAUGUACGACGCAUCGUACAUGAGGAUCACCCAUGUAGCCGCUUG”, the “apparent Kd” value by setting is: under setting [3], 322 nM; under setting [4], 162 nM.
Taken in the same sequence, the figures for “AUUUAGUGCGAGAAGGCGUGGUCACAUGAGGAUCACCCAUGUCAGUACACGAGGAUAUCGUUUCGCUGUGUAAACACAAGCGAC” were 40.3 nM and 6.15 nM.
In the case of “CGACAUACGAUGGACGGAAACGUACAUGAGGAUCACCCAUGUAGAAGGCGAUCCGCAACGCGGAUUGAGGAUAUAUACCACACA”, the “apparent Kd” value runs as follows: under setting [1], 19.2 nM; under setting [2], 17.8 nM.
Regarding “GGCGACCUAGGAUAUACAUGAGGAUCACCCAUGUUUAUCUAUUAGAUGAAGACGGGUUGUAGAAGGAGGAUAUU”, the “apparent Kd” value is, setting by setting: under setting [1], 15.5 nM; under setting [2], 18.2 nM.
With “UUUUACUAGUAAGGAUAUACUAGCGAUUAGCUUGUAGAAGGUGCAGUCUUAUGUAUAACAUGUUAACAUGAGGAUCACCCAUGU”, the “apparent Kd” value runs as follows: under setting [3], 125 nM; under setting [4], 37.6 nM.
As for “UCGUAUAAGGGCAUUACACAUGAGGAUCACCCAUGUACGUUAGAGGAUAUGCAUUCCAGUUGAACGUAGAAGGCUAGAGAAGGG”, the “apparent Kd” value runs as follows: under setting [1], 132 nM; under setting [2], 129 nM.
The matching figures for “GCCGAAAGUGUGAGGAUAUACCUAUGGAUACAUAGGUAGAAGGCACAUGAGGAUCACCCAUGUGUUUCAACGGC”: 19.3 nM and 71.6 nM.
Taken in the same sequence, the figures for “GAAUGUCGGGUAGGAUAUGACUUGCCACGGAGGUCAGAAGGGCCACGACAUGAGGAUCACCCAUGUACUGUAUUCCUUUUUCAA” were 25.3 nM and 98.1 nM.
Regarding “AAACACGGACAUGAGGAUCACCCAUGUGGCGAAAGCCUUGGGAGAAGGAUAAAUAUAUAAUAAAAUUAGGAUAUUCAUACCGUG”, the “apparent Kd” value worked out at 306 nM under setting [3] and 104 nM under setting [4].
Regarding “UGUCGGAGCAGAGGAUAUUACAUGAGGAUCACCCAUGUGGAAAAACCAAGCUGGAAACAGCAAUGUAAGAAGGCUGCUCCGACA”, the “apparent Kd” value reads like this: under setting [1], 487 nM; under setting [2], 804 nM.
Turning to “AAAACAUACCGAGGAUAUUCAUAUAAUAAAUAAACAUGAGGAUCACCCAUGUGGCAAAAGCCUAGGGAGAAGGCGGAAUGCUAA”, the “apparent Kd” value came out at 36 nM under setting [3] and 22.4 nM under setting [4].
On to “AAGUCAGCAGGAUAUGCGAUGUUGUGCUAGAUAGCGGGACCACAUGAGGAUCACCCAUGUAGAAGGGCUGGCUA”, for which the “apparent Kd” value runs as follows: under setting [1], 34 nM; under setting [2], 22.5 nM.
Taken in the same sequence, the figures for “GCGCGUUGAGGAUAUACGAACAUGUCGCCAGAUGUCAUGGUACAUGAGGAUCACCCAUGUAGAAGGUGGUGCGC” were 208 nM and 352 nM.
For “GCGUAUAUAAGAUUUAUAAAACAGUCAGAAGGUGAUAAGACGACAUGAGGAUCACCCAUGUAAUUCAAGGAUAUGAUAAUGCGC”, the “apparent Kd” value is 56.3 nM under setting [3] and 15.4 nM under setting [4].
As for “UUUAUGUCAGGAUAUGAGGAGUAGAACAAUAGUACUACUCCUCAGAAGGGACAUGAGGAUCACCCAUGUUCCUC”, the “apparent Kd” value worked out at 20.7 nM under setting [1] and 91.9 nM under setting [2].
In the case of “UAUCUAUUUAUGGGAUUAGAAUAUGAGGAUAUCAUUUAUUUAUACAUGAGGAUCACCCAUGUUACUGAGAAGGCAUAUUUAAUA”, the “apparent Kd” value came to 13.4 nM under setting [3] and 7.47 nM under setting [4].
For the sequence “UUGAUGUCAGGAUAUGCUUAAUAUAUUUUAUUAUAAUAUAUACAUGAGGAUCACCCAUGUAGAAGGGACAUUGU”, the “apparent Kd” value worked out at 28.7 nM under setting [1] and 23.8 nM under setting [2].
As for “UGUUUUCAUGUAGGAUAUGCUUGUCGUAGAUACGCAGAAGGACAUGAGGAUCACCCAUGUUAAAGCGACAGAGUAUAGAUUCUU”, the “apparent Kd” value under setting [1] turned out to be 16.3 nM and the “apparent Kd” value under setting [2] turned out to be 22.3 nM.
The matching figures for “UCAUCGUGAGGAUAUUAUCGUAAGUGCAGGGUCUGACUUAGUAAGAAGGCACAUGAGGAUCACCCAUGUCCCUC”: 20.2 nM and 28.5 nM.
The matching figures for “AGAUCUAGGACAGGAUAUACUGAUGGCUUCAUCGAAGAUGAAGCCAUCACAUGAGGAUCACCCAUGUAGAAGGGUCCUAGAUCA”: 14.5 nM and 14.9 nM.
Consider “UGAUAGCACAGAGGAUAUGCGUAUAGUUAUCACUACAUGAGGAUCACCCAUGUAGAAGGCUGUGCUAUCUAAGUCGGAAACGAC”, for which the “apparent Kd” value is, setting by setting: under setting [1], 5.85 nM; under setting [2], 6.11 nM.
Taken in the same sequence, the figures for “GUUUUGGGAGGAUAUGCGUGGAUUAUUUUCGUAUGUUGUUUACAUGAGGAUCACCCAUGUAGAAGGUCUAGAGC” were 39.7 nM and 133 nM.
In the case of “CCAAGCUGUGUGAGGAUAUGCUGAACCUUGGUUCAGCAGAAGGCACAUGAGGAUCACCCAUGUGAAAAGCUUGG”, the “apparent Kd” value under setting [1] stood at 16.2 nM and the “apparent Kd” value under setting [2] turned out to be 56 nM.
On to “AAAUCAGCAGGAUAUGCGAUGUUGUGCUAGAUAGCGGGACCACAUGAGGAUCACCCAUGUAGAAGGGCUGGAUA”, for which the “apparent Kd” value is, setting by setting: under setting [1], 57.5 nM; under setting [2], 29.5 nM.
Taken in the same sequence, the figures for “CCUCCCAAGUAAGGAUAUCGGCCAUAGUUAACUCGAGAAGGUACAUGAGGAUCACCCAUGUCGUCCCUACAGACUCCUCCCUCC” were 9.19 nM and 9.15 nM.
Take “AGCGUGUAAGGAUAUACGUCGGAUAGCGAAUGCUGUCCCUAGUAGAAGGUACAUGAGGAUCACCCAUGUGUCCA”: the “apparent Kd” value reads like this: under setting [1], 23.3 nM; under setting [2], 70.1 nM.
As for “GCAAUAGCAUGAGGAUAUGCUGGAGUUUAGACAGUAGAAGGCAUGUCAUAAGACAUGAGGAUCACCCAUGUAGUUACAAUGGCA”, the “apparent Kd” value is, setting by setting: under setting [3], 18.4 nM; under setting [4], 13.6 nM.
For “ACUAGUUGGUAAGGAUAUCCUACACUAUUCUGACCCGUGCAAGCUACAUGAGGAUCACCCAUGUGGGAGAAGGUGCGUCAACGU”, the “apparent Kd” value under setting [1] came to 11 nM and the “apparent Kd” value under setting [2] came out at 10.6 nM.
As for “ACAUAGUGAGGAUAUGCUGCUCGUCACUUGCGUGAUGAGUAGCAGAAGGCACAUGAGGAUCACCCAUGUAAAAA”, the “apparent Kd” value was found to be 40.5 nM under setting [1] and 55 nM under setting [2].
“AAUUAAGAUCUAGGAUAUCACGUCGAUUAGACGUGAGAAGGAGAUCAUAACAUGAGGAUCACCCAUGUAUUACAUGAAUUAAUU”: the “apparent Kd” value under setting [3] turned out to be 28 nM and the “apparent Kd” value under setting [4] amounted to 25.9 nM.
On to “AAGUAGGGAGGAUAUACAUAGAUACAGAUUCAUGUGGAACUACAUGAGGAUCACCCAUGUAGAAGGCCCUAAUA”, for which the “apparent Kd” value is, setting by setting: under setting [1], 27.2 nM; under setting [2], 102 nM.
Turning to “AGUCGGUUCUUUUAACAUGAGGAUCACCCAUGUAUUUGCAACUAGGAUAUCGAUAAUUAUUUCGUCGAGAAGGAGUAUACAUAA”, the “apparent Kd” value reads like this: under setting [1], 24.2 nM; under setting [2], 38.5 nM.

As a reminder, the apparent Kd is a dissociation constant that holds for the conditions of the assay.
